From PubChem BioAssay
CTSL1 counter – cathepsin L1 inhibition, PFM18AAP counter-screen | hit rate 0.49% among 300,000 | inhibition, % at 5.96 µM | recombinant F. hepatica cathepsin L1, Z-Leu-Arg-MCA fluorescence;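 active = inhibition above the mean of all tested compounds plus 3 SD, set per screening campaign, cut at about 17% in these data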;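 also: 0% = plate median of test compound wells and 100% = 1 µM Z-Phe-Ala-diazomethylketone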
PfM18AAP inh – PfM18AAP enzyme inhibition. inhibition, % at 7.35 µM. hit rate 1.2% among 290,000. recombinant PfM18AAP, H-Glu-NHMec fluorogenic cleavage;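 active = inhibition above the campaign mean inhibition over all tested compounds plus 3 SD, cut at about 28% in these data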;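 also: 0% = plate median of test compound wells and 100% = 2 mM ZnCl2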
IMP-1 inhibitor – blocks Pseudomonas aeruginosa IMP-1 metallo-beta-lactamase | purified IMP-1, nitrocefin hydrolysis, epi-absorbance fluorescence | inhibition, % at 5.6 µM | hit rate 0.45% among 290,000 | AID 1556;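 active = inhibition above the mean plus 3 SD of all compounds in the same screening run, cut at about 4.5% in these data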;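 also: 0% = IMP-1 with DMSO and 100% = DMSO wells lacking enzyme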
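assay system = purified recombinant IMP-1 metallo-beta-lactamase enzyme | schedule = 15 min preincubation plus 25 min reaction at 25 °C | signal = Epi-absorbance fluorescence, 480 nm excitation, 530 nm emission | read-out basis = percent inhibition from optical density relative to buffer-blank wells | controls = IMP-1 with DMSO as 0%, enzyme-free DMSO as 100%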
VIM-2 inhibitor – blocks Pseudomonas aeruginosa VIM-2 metallo-beta-lactamase; hit rate 0.89% among 290,000; purified VIM-2, nitrocefin hydrolysis, epi-absorbance fluorescence; inhibition, % at 5.6 µM;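 active = inhibition above the mean of all tested compounds plus 3 SD, cutoff set per screening run, cut at about 7.5% in these data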;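 also: red hydrolysis product quenches plate fluorescence so inhibitors raise well fluorescence; 0% = enzyme with DMSO and 100% = DMSO without enzyme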
An asterisk follows results filed as active; . = no result shown. A selection: hits, their analogues and other compounds. The true share with any hit is near 2.7%.

SMILES	CTSL1 counter	PfM18AAP inh	IMP-1 inhibitor	VIM-2 inhibitor
CCOC(=O)C[n+]1c(C)csc1C	3	30*	0	1
Cc1ccnn1CCC(=O)O	4	-5	-3	-1
O=C(O)c1ccc(N2C(=O)c3cccc(Oc4ccc(Cl)cc4)c3C2=O)cc1	5	1	17*	6
COc1ccc(/C=N/NC(=O)C(=O)/C=C2\NC3(CCCC3)Cc3ccccc32)cc1	-1	8	-3	-1
Cc1cc(NCCN2CCOCC2)n2nc(C)c(-c3ccccc3)c2n1	1	4	-3	-4
CCOC(=O)CSc1nnc(CNC(=O)c2ccc([N+](=O)[O-])cc2)n1C	0	-1	-2	-3
O=c1[nH]c2cc3c(cc2cc1CN(Cc1cccnc1)C(=S)NCc1ccco1)OCO3	0	-2	-1	5
Cc1cc(C)nc(/N=C(\NC(=O)C(C)(C)C)Nc2ccc(F)cc2)n1	2	7	-1	-1
COC(=O)c1cc2c(=O)c3ccccc3oc2nc1/C=C/N(C)C	.	7	3	7.7*
CC(=O)Nc1ccc(N2C(=O)CSC2c2ccc([N+](=O)[O-])cc2)cc1 (stereo not given)	0	0	-3	-6
Cc1c(Br)c(C(=O)N2CCc3ccccc32)nn1C	2	3	10*	-5
Cc1nc(N2N=C(c3ccc(Cl)cc3)CC2c2ccco2)sc1C(=O)N(C)C (stereo not given)	25*	10	-5	4
Cc1ccc(Cl)cc1N1CCN(S(=O)(=O)c2c(C)[nH]c(C)c2C(=O)N2CCCCC2)CC1	-2	1	-3	-5
C/C(=N\Nc1cc(C)nc(-c2ccccc2O)n1)c1ccccc1	0	11	-4	-2
CCOC(=O)c1ccc(NC(=O)CSc2nnnn2CCCO)cc1	0	-5	-3	-3
Cc1ccnc(NC(=O)Cc2ccc(-c3ccccc3)cc2)c1	-2	0	12*	-2
O=C(c1ccccc1)n1c(=O)cc[nH]c1=O	-3	.	.	.
CN1CCN(C(=O)c2ccc(-c3ccccc3)cc2)CC1	-1	-2	0	1
Cc1ccnc(NC(=O)Cc2ccc([N+](=O)[O-])cc2)c1	-1	4	-4	-4
COc1ccc(OCCOC(=O)c2nc3nccc(C)n3n2)cc1	-2	3	-4	-1
O=C(NCCN1CCN(c2ccccc2)CC1)c1cccn2c(=O)c3cc(Cl)ccc3nc12	-2	-8	-2	8.2*
O=C(NC1CCSc2ccccc21)c1cc(S(=O)(=O)N2CCOCC2)ccc1Cl (stereo not given)	1	.	.	.
Oc1c(Br)cc(/C=N/n2c(-c3ccccc3)n[nH]c2=S)c(Br)c1O	0	33*	-4	-3
Cc1cc(C(=O)OC(C(=O)Nc2ccc(C)c(Cl)c2)c2ccccc2)c(C)o1 (stereo not given)	-1	-2	-3	-2
CC(C)n1nnnc1SCC(=O)NNC(=O)C1CCCCC1	27*	4	-4	-10
SMILES	CTSL1 counter	PfM18AAP inh	IMP-1 inhibitor	VIM-2 inhibitor
CCNC(=S)/N=C(/Nc1ccccc1)Nc1nc(C)cc(C)n1	2	30*	-2	-3
O=C1c2ccccc2C(=O)C12OC2c1cccc2ccccc12 (stereo not given)	62*	3	-3	-1
COc1ccc2c(c1)C(=O)N(Cc1ccccc1)C(=O)C2(C)C	0	0	-1	0
S=c1[nH]c(-c2ccccc2)cn1/N=C/c1cccc2ccccc12	-4	25	-1	-4
O=C(O)c1cccc(S(=O)(=O)Nc2ccc3oc(=O)sc3c2)c1	1	42*	-4	-2
CCCCCCN(C(=O)CCCCCN1C(=O)NC(c2cccc([N+](=O)[O-])c2)C(C(=O)OCc2ccccc2)=C1C)C(C(=O)NCCCC)c1ccc(OCC(=O)OC)c(C(=O)OC)c1 (stereo not given)	3	.	.	.
O=C(COC(=O)c1ccc[nH]c1=O)NCCc1ccc(Cl)cc1Cl	18*	2	-2	-2
COc1cc(N)c(Cc2nccc3cc(OC)c(OC)cc23)cc1OC	0	9	-4	-2
CCn1c(=O)c(C(C)=O)nc2ccccc21	-2	2	5.9*	0
COc1ccc(CN2C(=O)C(=O)N(CC(N)=O)C2=O)cc1	2	-3	-4	-3
CC(C)(C)C(=O)Nc1nnc(SCC(=O)NCc2ccco2)s1	-2	10	-2	8.6*
COc1ccc(C(=O)NCc2cc(C)nc3ccccc23)cc1	-3	-1	-3	-1
Cc1c(NC(=O)C(C)OC(=O)CCOc2ccccc2)c(=O)n(-c2ccccc2)n1C (stereo not given)	3	.	.	.
CCC(=O)Nc1cc(C(=O)O)ccc1Sc1ccc(C)cc1	-4	2	0	2
CCN(CC)C(=O)CSc1nnc(COc2ccccc2)n1N	2	-2	-2	-2
Cc1cc(=O)oc2c3c(cc(OCC(=O)NCCN4CCOCC4)c12)OC(C)(C)CC3	-2	-3	-1	-1
CCn1c(=O)n(CC)c2cc(N3CCCC3)c(NC(=O)c3cc(Br)ccc3OC)cc21	11	30*	-2	-1
NS(=O)(=O)c1ccc(CCNc2ncnc3sccc23)cc1	-3	-13	0	0
CCn1c(=O)c2cc(C(=O)N3CCCC3)sc2c2ccccc21	.	-5	-4	-1
O=C(NCc1cccnc1)c1ccc2c(c1)N(Cc1ccccc1)CCS2	6	30*	-2	0
COc1ccccc1OCC(=O)OC/C(O)=C(\C#N)c1nc2ccccc2[nH]1	1	4	1	11*
CC1CN(S(=O)(=O)c2cccc(C(=O)Nc3ccccc3N3CCCC3)c2)CC(C)O1 (stereo not given)	2	.	.	.
CCCCN(C(=S)Nc1ccccc1)C1CCS(=O)(=O)C1 (stereo not given)	18*	-6	-2	-5
CCOC(=O)N1CCC(NC(=O)c2ccc3c(c2)sc2nc(-c4cccc(OC)c4)cn23)CC1	.	30*	-2	-1
CN(c1ccccc1)S(=O)(=O)c1cccc(C(=O)NCCc2ccc(O)c(O)c2)c1	2	40*	-2	-2
SMILES	CTSL1 counter	PfM18AAP inh	IMP-1 inhibitor	VIM-2 inhibitor
C#CCOCCOCCOCCNc1nc(N2CCN(C(=O)[C@H]([C@@H](C)CC)n3cc([C@@H](N)CC(C)C)nn3)CC2)nc(N2CCN(C(=O)[C@H](CCCCN)n3cc([C@@H](N)CC(C)C)nn3)CC2)n1	10	-1	-2	0
O=C(Nn1nnnc1Nc1ccccc1)C12CC3CC(CC(C3)C1)C2	-1	-6	-2	0
CC(=O)N1CCc2cc(S(=O)(=O)CCC(=O)NCc3cccs3)ccc21	-1	-2	-3	2
Oc1ccccc1/C=N/n1c(-c2ccccc2)n[nH]c1=S	6	26	-3	1
CCOC(=O)c1c(S(=O)(=O)NCC2CCN(Cc3cccc(F)c3)CC2)c(C)n(C)c1C	44*	4	-1	-3
COc1cc(/C=C/C(=O)C2C(=O)C=C(C)OC2=O)cc(OC)c1O (stereo not given)	1	31*	-2	-3
CCc1nnc(NC(=O)C2Cc3ccccc3CN2S(=O)(=O)c2c(C)c(C)cc(C)c2C)s1 (stereo not given)	1	-15	-6	-3
